{"source": "paper PMC5741288", "about": "(Pain Reports, 2016)", "key": {"QTcF interval": {"test": "QTcF interval", "assay_type": "in vivo, healthy men"}, "[1]": {"tested_on": "complete Freund's adjuvant–evoked thermal hyperalgesia", "details": "rat; cited from earlier work"}, "[2]": {"tested_on": "naïve and UVB-sensitized skin", "test": "Sensory testing part 2 on naïve and UVB-sensitized skin", "assay_type": "in vivo, healthy men", "procedure,_shortened": "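In the part 2 crossover (oral 10 or 50 mg, or placebo), minimal erythema dose was first found with graded UVB on the lower back. Three times that dose was then given to the volar forearm. Warm detection, heat pain detection, heat pain tolerance, mechanical pain threshold and allodynia were tested on UVB-treated and naïve skin. Times were predose, 4, 8, 24, 72, 120 and 144 h, and follow-up, to a 52 °C maximum.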"}, "[3]": {"details": "cited from earlier work"}, "[4]": {"test": "Oral body temperature and Emax model vs plasma concentration", "assay_type": "in vivo, healthy men", "details": "for Mean maximum body temperature: part 2", "procedure,_shortened": "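Oral temperature was recorded as a safety measure in healthy men after single oral tablet doses (part 1: 1–225 mg; part 2: 10, 50 mg, placebo). The maximum value was summarised per dose. An Emax model with baseline effect E0, Emax and EC50 related body temperature to plasma concentration of the test compound.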"}, "human TRPV1 receptors": {"target": "human TRPV1 receptors", "details": "cited from earlier work"}, "heat-evoked pain": {"tested_on": "heat-evoked pain", "assay_type": "in vivo, healthy men", "procedure,_shortened": "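In part 1 (single oral tablets, 1–225 mg, or placebo), heat pain detection and tolerance were measured with a 9 × 9 mm Peltier thermode on the volar forearm, to a 52 °C cutoff. Cold and von Frey mechanical pain thresholds were added in part 1b, with ratings on a 0–11 scale. Testing ran predose, 4 and 8 h, days 2, 4 and 6, and follow-up.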"}, "[5]": {"test": "Urinary excretion and renal clearance", "assay_type": "in vivo, healthy men", "procedure,_shortened": "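Samples were assayed by LC-MS/MS over 5–1000 ng/mL (LLOQ 5 ng/mL). Excreted amount = urine volume × concentration, % of dose = Ae/dose × 100, and renal clearance = Ae/AUC.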"}, "capsaicin-induced flare": {"tested_on": "capsaicin-induced flare", "test": "Block of topical capsaicin-induced flare in rats", "assay_type": "in vivo, Sprague Dawley rats"}, "[6]": {"tested_on": "carrageenan-evoked thermal hyperalgesia", "details": "cited from earlier work"}, "[7]": {"details": "part 1, vs plasma concentration"}}, "note": "pIC50: −log10 of the molar value.", "data": [{"smiles": "CC(C)(O)c1ccccc1-c1ccc2[nH]c(/C=C/c3ccc(C(F)(F)F)cc3)nc2c1", "note": "[JNJ-39439335, trans-2-(2-{2-[2-(4-Trifluoromethyl-phenyl)-vinyl]-1H-benzimidazol-5-yl}-phenyl)-propan-2-ol]", "values": [{"measurement": "Participants with increase in QTcF of >30 milliseconds or QTcF >450 milliseconds", "setting": "QTcF interval; either part of the study", "result": "No participant"}, {"measurement": "Participants with QTcF interval shortening of >30 milliseconds vs baseline", "setting": "QTcF interval; part 1, 10 mg dose group", "result": 2, "unit": "n"}, {"measurement": "Participants with QTcF interval shortening of >30 milliseconds vs baseline", "setting": "QTcF interval; part 1, 15 mg dose group", "result": 3, "unit": "n"}, {"measurement": "Participants with QTcF interval shortening of >30 milliseconds vs baseline", "setting": "QTcF interval; part 1, 120 mg dose group", "result": 2, "unit": "n"}, {"measurement": "Participants with QTcF interval shortening of >30 milliseconds vs baseline", "setting": "QTcF interval; part 1, 225 mg dose group", "result": 2, "unit": "n"}, {"measurement": "Participants with QTcF interval shortening of >30 milliseconds vs baseline", "setting": "QTcF interval; part 1, all JNJ-39439335 doses", "result": 9, "unit": "participants"}, {"measurement": "Participants with QTcF interval shortening of >30 milliseconds vs baseline", "setting": "QTcF interval; part 2, 50 mg", "result": 4, "unit": "participants"}, {"measurement": "Complete Freund's adjuvant–evoked thermal hyperalgesia", "setting": "[1]", "result": "significantly attenuated"}, {"measurement": "HPD threshold, HPT, and warm detection threshold", "setting": "[2]; naïve and UVB-sensitized skin, 10 and 50 mg", "result": "dose-dependent increase"}, {"measurement": "Mechanical pain detection threshold", "setting": "[2]; naïve skin or UVB-sensitized skin", "result": "no clear treatment or dose-related effects"}, {"measurement": "Plasma concentration at which most participants detected warmth before 52°C", "setting": "[2]; warm detection threshold", "result": "< 200", "unit": "ng/mL"}, {"measurement": "Safety margins in 4-week toxicology studies", "setting": "[3]; rat and dog", "result": "acceptable safety margins"}, {"measurement": "AUC24h at the no-observed-adverse-effect level dose", "setting": "[3]; rat, most sensitive animal species", "result": "10,700 ng·h·mL^−1"}, {"measurement": "EC50", "setting": "[4]; Homo sapiens, po, read-out: EC50, body temperature Emax model", "result": 0.0327, "unit": "µg/mL"}, {"measurement": "Participants with body temperature ≥39°C", "setting": "[4]; part 1, 120-mg, approximately 11-hour postdose", "result": 1, "unit": "participant"}, {"measurement": "E0, body temperature Emax model", "setting": "[4]; [7]", "result": 36.6, "unit": "°C"}, {"measurement": "Emax, body temperature Emax model", "setting": "[4]; [7]", "result": 37.6, "unit": "°C"}, {"measurement": "Mean maximum body temperature", "setting": "[4]; 10 mg", "result": 37.9, "unit": "°C"}, {"measurement": "Mean maximum body temperature", "setting": "[4]; 50 mg", "result": 38.0, "unit": "°C"}, {"measurement": "pIC50", "setting": "human TRPV1 receptors", "result": 8.33}, {"measurement": "Heat pain detection threshold, heat pain tolerance, and heat pain latency", "setting": "heat-evoked pain; effect of treatment", "result": "clear, consistent dose-related increases"}, {"measurement": "Mechanical pain detection threshold", "setting": "heat-evoked pain; healthy human participants (discussion)", "result": "no effect"}, {"measurement": "Dose levels at which mean HPT increased from predose to postdose", "setting": "heat-evoked pain; part 1", "result": "≥ 2", "unit": "mg"}, {"measurement": "Doses at which most participants reached the HPD cutoff temperature (52°C)", "setting": "heat-evoked pain; part 1", "result": "≥ 30", "unit": "mg"}, {"measurement": "Cold pain detection threshold", "setting": "heat-evoked pain; part 1b, 15- to 225-mg dose range", "result": "No clear separation from placebo and no clear dose-related effect"}, {"measurement": "Mean heat pain latency", "setting": "heat-evoked pain; part 1b, all dose levels tested (15 to 225 mg), predose to postdose", "result": "Increases in mean heat pain latency values"}, {"measurement": "Renal clearance", "setting": "[5]; in vivo", "result": "negligible"}, {"measurement": "Concentrations in urine", "setting": "[5]; lower limit of quantification 5 ng/mL", "result": "below the quantification limit"}, {"measurement": "Capsaicin-induced flare", "setting": "capsaicin-induced flare; pretreatment 0.3–30 mg/kg, p.o.", "result": "blocked the capsaicin-induced flare in a dose-dependent fashion"}, {"measurement": "Estimated plasma exposure associated with ED50", "setting": "capsaicin-induced flare; rat, data not shown", "result": "0.0676 ± 0.0449", "unit": "µg/mL"}, {"measurement": "Flare response induced by 1000 μg topical capsaicin", "setting": "capsaicin-induced flare; rat, single oral dose of 10 mg/kg", "result": "completely blocked"}, {"measurement": "Near maximally effective plasma concentration at the ED80", "setting": "[6]; rat carrageenan model of inflammatory pain", "result": 0.009, "unit": "µg/mL"}, {"measurement": "Carrageenan-evoked thermal hyperalgesia", "setting": "[6]; rat", "result": "significantly attenuated"}]}]}
